Screening data: PubChem BioAssay, several laboratories
PostGolgi yeast: growth inhibition of a yeast mutant, post-Golgi transport screen | 98,000 compounds, 0.9% hits | post-Golgi transport phenotypic cell assay | inhibition, % at 10 µM | AID 739;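 also: yeast cells grown in 1536-well plates; yeast grown about 18 h at 30C before absorbance read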
E coli WT exp: E. coli BW25113 growth inhibition, expanded screen | AID 710 | OD600 absorbance | 98,000 compounds, 0.15% hits | growth inhibition, % at 100 µM;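 active = growth inhibition above about 50% at one test dose, limit read from the data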;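 also: growth measured after 20 h incubation at 37 °C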
PLAP activator: human PLAP activation; purified PLAP enzyme, luminescent substrate read-out; hits give high values; activation fold at 20 µM; 96,000 compounds, 1.2% hits; AID 696; in the data active = activation fold above about 2
Target sequence (P05187 whole entry, looked up): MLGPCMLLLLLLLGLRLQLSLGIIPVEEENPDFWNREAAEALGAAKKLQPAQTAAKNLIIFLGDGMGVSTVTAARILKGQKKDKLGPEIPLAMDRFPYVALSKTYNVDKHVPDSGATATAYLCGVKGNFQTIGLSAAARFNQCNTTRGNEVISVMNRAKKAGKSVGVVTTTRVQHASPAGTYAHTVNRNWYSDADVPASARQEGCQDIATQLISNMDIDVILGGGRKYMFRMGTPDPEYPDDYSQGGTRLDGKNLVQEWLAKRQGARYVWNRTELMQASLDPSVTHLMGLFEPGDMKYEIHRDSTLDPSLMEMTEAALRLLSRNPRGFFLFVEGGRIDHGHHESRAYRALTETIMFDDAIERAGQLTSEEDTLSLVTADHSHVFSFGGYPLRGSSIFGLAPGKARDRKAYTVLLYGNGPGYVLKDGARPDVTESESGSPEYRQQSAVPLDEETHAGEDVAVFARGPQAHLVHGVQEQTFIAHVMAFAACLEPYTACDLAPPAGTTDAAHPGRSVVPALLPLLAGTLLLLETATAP
HePTP inhibitor: inhibitors of human HePTP phosphatase | inhibition, % at 20 µM | AID 521 | recombinant HePTP phosphatase activity, OD absorbance | P35236 | 110,000 compounds, 0.64% hits; in the data active = inhibition above about 50%;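 also: plate controls were vehicle for no effect and reference inhibitor for full effect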
PostGolgi ctrl: inhibits growth of the yeast control strain. efflux-deficient yeast background strain, growth absorbance A615, 16 h. inhibition, % at 10 µM. 98,000 compounds, 5% hits. AID 738
tolC growth inh: E. coli tolC mutant growth inhibition; E. coli BW25113 tolC mutant growth, OD615; growth inhibition, % at 10 µM (by protocol); 65,000 compounds, 2.2% hits; AID 573;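 active = growth inhibition at or above a cutoff equal to the mean over every tested compound plus 3 SD, cut at about 60% in these data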;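 also: growth measured after 20 h incubation at 37 °C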
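Test system: tolC-deleted E. coli BW25113; medium: LB with kanamycin 50 µg/mL; compound: single-point testing at 10 µM; incubation: 20 h compound exposure of bacteria at 37 °C; signal: OD at 615 nm; evaluation: growth inhibition in percent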
An asterisk follows results filed as active; . = no result given. Compounds with a hit are over-represented: about 5.4% of the library has one in this group of screens. Rule as the data show it, unless noted: active = inhibition above about 30%; inactive = the rest.

SMILES | PostGolgi yeast | E coli WT exp | PLAP activator | HePTP inhibitor | PostGolgi ctrl | tolC growth inh
CCc1ccc(N2C(=O)CSC2c2ccc(Cl)cc2Cl)cc1 (stereo not given) | . | . | . | 8 | . | .
Cc1cc(NC(=O)CCC(=O)N(c2ccc(F)cc2)C2(C(=O)NC3CCCCC3)CCCC2)no1 | 6 | 9 | 1.6 | 8 | 39* | 31
N#Cc1nc(-c2ccco2)oc1N1CCN(c2ccccc2)CC1 | 8 | 0 | 0.9 | 4 | 6 | 32
CC(C)(C)n1nnnc1C(c1ccc(Cl)cc1)N1CCCc2ccccc21 (stereo not given) | -5 | -16 | 1.2 | . | 19 | .
CCN(CC)S(=O)(=O)c1cc(C(=O)OCc2ccccc2)ccc1Br | . | . | . | 9 | . | .
Cc1cc(C)n2nc(SCc3nnc(SCc4ccccc4)s3)nc2n1 | 6 | 0 | 1.2 | . | 39* | .
CCOC(=O)N1CCN(C(=O)Cc2ccc(-n3c(=O)[nH]c4ccccc4c3=O)cc2)CC1 | 0 | 4 | 1.1 | -2 | -1 | -6
CN(C(=O)Nc1ccc(Cl)cc1Cl)[C@H]1c2cc(Br)ccc2OC[C@H]1CO | 6 | -11 | 1.4 | . | 81* | .
Cn1c(=O)c2c(SC3CCCC3)nc(CC(C)(C)C)nc2n(C)c1=O | . | . | . | 0 | . | -16
O=C(c1c(F)c(F)c(F)c(F)c1F)N1CCN(c2cccc(C(F)(F)F)c2)CC1 | 9 | -14 | 1.1 | 2 | 17 | 49
CCC1Oc2ccc(C)cc2N(CC(=O)NCc2cccc(OC)c2)C1=O (stereo not given) | 15 | -8 | 1.1 | -1 | 33* | 7
COc1ccc(OC)c(N(CC(=O)Nc2cccc(Cl)c2)S(C)(=O)=O)c1 | . | . | . | -11 | . | .
Cc1noc(NS(=O)(=O)c2ccc(N/C=C\C(=O)c3ccc4c(c3)OCO4)cc2)c1C | -7 | 25 | 1.1 | . | 38* | .
Cc1cccc(-c2nnc3sc(-c4ccccc4C)nn23)c1 | 6 | -13 | 1.6 | 1 | 64* | 60
O=C(COc1ccc(Br)cc1)Nc1ccc(Cl)c(Cl)c1 | . | . | . | 6 | . | .
CCOC(=O)Cn1c(=O)oc2cc(S(=O)(=O)NCc3cccs3)ccc21 | 7 | 5 | 0.8 | -13 | 3 | 6
COc1ccc(CCNC(=O)c2ccc(C#CC(C)(C)O)cc2)cc1OC | . | . | . | -10 | . | .
CCOc1cc(/C=C2\SC(=S)N(NC(=O)c3ccccc3O)C2=O)ccc1O | . | . | . | 7 | . | .
CCOC(=O)c1c(N)sc2c1CCCCCC2 | . | . | . | 17 | . | .
O=[N+]([O-])c1ccccc1/C=N/Nc1nc(-c2ccccc2)cs1 | . | . | . | 9 | . | .
Cc1cc(C)c2c(=O)n(CC(=O)N3CCC(Cc4ccccc4)CC3)sc2n1 | -1 | 5 | 1.1 | 7 | 45* | -6
O=C(NCc1ccc2[nH]c3c(c2c1)CCCC3)N1CCOCC1 | 21 | 1 | 1.4 | -3 | 30* | -7
COc1ccccc1OCCCCCn1ccnc1 | . | . | . | 12 | . | .
COC(=O)c1cn(NC(=O)c2cnccn2)c(=O)c2ccccc12 | 6 | 1 | 0.9 | -4 | -3 | 99*
CCOC(=O)C1=C(C)NC(C)=C(C(=O)OC)C1c1ccccc1 (stereo not given) | . | . | . | 2 | . | .
SMILES | PostGolgi yeast | E coli WT exp | PLAP activator | HePTP inhibitor | PostGolgi ctrl | tolC growth inh
CCN1CCc2c(C#N)c(N3CCOCC3)nc(NCc3ccccc3)c2C1 | 5 | 6 | 1.7 | 15 | 36* | 12
Cn1c(Oc2ccccc2NCc2cc(Br)ccc2O)cc(=O)n(C)c1=O | -8 | 10 | 1 | 5 | 28 | 65*
O=C(CCN1CCC(c2ccccc2)C1)c1cccs1 (stereo not given) | 3 | -3 | 1 | 4 | 39* | -17
Cc1cccc(N2C(=O)C3C4C=CC(C4=C4C5CC6CC(C5)CC4C6)C3C2=O)c1 (stereo not given) | . | . | . | -23 | . | .
CCOC(=O)c1cc(-c2ccncc2)nc2c1c(C)nn2C | -6 | 0 | 1.4 | 2 | 12 | 7
O=C(c1ccccc1)c1ccc2nc[nH]c2c1 | -22 | 15 | 2* | 5 | -1 | -4
O=C1c2ccccc2NC(c2ccc(Cl)cc2Cl)N1Cc1ccco1 (stereo not given) | . | . | . | -14 | . | .
COc1ccccc1-c1nnc(NC(=O)c2ccc(S(=O)(=O)N(C)C)cc2)o1 | 8 | 0 | 1.1 | 10 | 4 | 96*
Cc1ccc(S(=O)(=O)N(CC(=O)Nc2cccc(C)c2)c2cccc(Cl)c2C)cc1 | . | . | . | 3 | . | .
COc1ccccc1N1CCN(C(c2ccc(Cl)cc2)c2nnnn2C(C)(C)C)CC1 (stereo not given) | 4 | -19 | 1.3 | 10 | 44* | 66*
CC(=O)C(N=Nc1ccccc1)(Sc1nnc(-c2ccccc2)n1-c1ccccc1)C(C)=O | -8 | -20 | 1.2 | . | 47* | .
Cc1ccc(NC(=O)c2nn(C34CC5CC(CC(C5)C3)C4)cc2[N+](=O)[O-])cc1 | 79* | -3 | 0.9 | . | 61* | .
CC1=NN(c2ccc(S(N)(=O)=O)cc2)C(=O)/C1=C\c1cccc([N+](=O)[O-])c1 | . | . | . | 28 | . | .
Cn1c(=O)c2c(-c3ccccc3)n3c4ccccc4ncc3c2n(C)c1=O | . | . | . | 5 | . | 3
Cc1cc(C)c2cc(CN(CC3CCCO3)S(=O)(=O)c3ccc4c(c3)OCCO4)c(=O)[nH]c2c1 (stereo not given) | 13 | -4 | 1.6 | 2 | 9 | 67*
C=CCn1c(-c2c[nH]c3ccccc23)n[nH]c1=S | -4 | 12 | 1.6 | -2 | 4 | 32
Cc1ccc(S(=O)(=O)NC(c2ccccc2)C(C)C(=O)n2nc(C)cc2C)cc1 (stereo not given) | -5 | -6 | 1.1 | . | 9 | .
COc1cc(NS(=O)(=O)c2ccc(Br)cc2)c(OC)cc1NC(=O)c1ccco1 | -13 | -6 | 1.3 | 12 | 26 | 76*
Clc1ccc(-c2nnc(-c3sc4ccccc4c3Cl)o2)cc1 | . | . | . | 6 | . | .
COc1ccc(C(=O)Nc2nc3ccccc3[nH]2)cc1S(=O)(=O)N1CCCC1 | 2 | 6 | 2* | . | 7 | .
CCOc1cc(S(=O)(=O)Nc2ccc(CC)cc2)ccc1Cl | -8 | -16 | 1 | . | 41* | .
O=C(NC(NC(=S)Nc1ccc(Cl)c(Cl)c1)C(Cl)(Cl)Cl)c1cccc([N+](=O)[O-])c1 (stereo not given) | . | . | . | 104* | . | .
COc1cc(C(=O)Nc2ccc(-c3nc4cc(C)ccc4o3)c(O)c2)cc(OC)c1OC | -6 | -18 | 2.7* | -5 | 8 | 33
CCn1c(SCC(=O)Nc2ccc3c(c2)OCO3)nc2c(c1=O)SC(C)C2 (stereo not given) | 6 | -2 | 0.9 | 0 | 74* | 6
COCCNc1cc(C)nc2c3c(C)cc(C)nc3nn12 | 47* | 3 | 1.8 | 7 | 0 | -5
SMILES | PostGolgi yeast | E coli WT exp | PLAP activator | HePTP inhibitor | PostGolgi ctrl | tolC growth inh
COc1ccc(/C=N\NC(=O)CNc2ccccc2C)cc1 | . | . | . | -2 | . | .
CCOc1ccc(S(=O)(=O)Nc2ccc(F)cc2)c(C)c1C | -14 | -6 | 1.2 | . | 55* | .
c1ccc2oc(SCc3nc4ccccc4s3)nc2c1 | 15 | -4 | 1 | 1 | -2 | 61*
CCc1nnc(NC2=NCCC2)s1 | 7 | 2 | 1 | -4 | 33* | 3
COc1ccc(CCNC(=O)C2CCN(Cc3nc(-c4ccccc4C)oc3C)CC2)cc1OC | 4 | 11 | 2.1* | -12 | -7 | 8
Cc1csc(NC(=O)c2nc3nc(C)cc(C)n3n2)n1 | -5 | 10 | 2.1* | -9 | 5 | 1
CC(C)c1nc(N2CCN(C(=O)c3ccccc3)CC2)c(C#N)c2c1COC(C)(C)C2 | 20 | -7 | 1.5 | -3 | 18 | 34
O=C(O)C1CCCCC1C(=O)N1CCN(c2cccc(Cl)c2)CC1 (stereo not given) | . | . | . | -6 | . | .
O=C(COC(=O)C12CC3CC(CC(C3)C1)C2)NC12CC3CC(CC(C3)C1)C2 | 13 | -3 | 1.1 | . | 33* | .
Cc1ccc(/C=C/C(=O)Nc2cccc(C(F)(F)F)c2)o1 | . | . | . | -18 | . | .
Cc1cccc(CC2CC(=O)N(c3cccc(Cl)c3C)C2=O)c1 (stereo not given) | . | . | . | 0 | . | .
O=C1c2ccccc2C(Nc2cccc(C(F)(F)F)c2)N1Cc1ccco1 (stereo not given) | -1 | -5 | 1 | -1 | 32* | 93*
